Screens deposited in PubChem BioAssay by several laboratories.
This is a sample that favours compounds with a hit; in the whole collection about 2.6% have one here.
SENP8 block-1: SENP8 protease inhibition. purified SENP8, Z-RLRGG-aminoluciferin cleavage, luminescence. Q96LD8. AID 2540. 330,000 compounds, 1.2% hits. inhibition, % at 10 µM; in the data active = inhibition above about 50%
Target sequence (Q96LD8 whole entry, looked up): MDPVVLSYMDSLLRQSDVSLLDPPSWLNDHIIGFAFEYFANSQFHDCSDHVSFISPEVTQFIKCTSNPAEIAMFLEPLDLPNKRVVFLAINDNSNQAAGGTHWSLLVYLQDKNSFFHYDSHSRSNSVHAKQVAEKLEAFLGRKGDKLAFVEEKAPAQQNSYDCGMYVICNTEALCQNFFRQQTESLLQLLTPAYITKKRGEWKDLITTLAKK
SENP7 block: inhibitors of human SENP7 protease | Q9BQF6 | recombinant SENP7, Z-RLRGG-aminoluciferin luminescence, 40 min | inhibition, % at 5 µM | 330,000 compounds, 1.5% hits | AID 434973;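 active = inhibition above about 50% at the single test dose, limit read from the data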;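 also: plate controls were DMSO with enzyme for no effect and no enzyme buffer wells for full effect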
SENP1 FRET inh: blocks the human SENP1 SUMO protease catalytic domain | recombinant SENP1 catalytic domain, CyPet-SUMO1-YPet FRET cleavage | 360,000 compounds, 0.21% hits | Q9P0U3 | inhibition, % at 10 µM;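 active = inhibition at least 30% at 10 µM, raw YFP signal under a set limit, fluorescence ratio 0.5 to 1.5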;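 also: 0% = enzyme with DMSO and 100% = no enzyme wells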
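Test system: human SENP1 catalytic domain; medium: Tris pH 8 buffer plus EDTA, NaCl, BME, BSA, NP40, catalase; incubation: 50 min reaction at room temperature; technique: FRET, CFP and YFP emission; controls: no-enzyme low control and enzyme-plus-DMSO high control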
Platelet DG rel: platelet dense granule release activity; 300,000 compounds, 0.22% hits; inhibition, %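 (compounds screened at 7.5 µM in platelet-rich plasma)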; human platelet-rich plasma, SFLLRN dense granule ATP release, luminescence; AID 1663;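 active = mean replicate score, as percent of positive control, at or above 50; inconclusive = mean below 50 but at least one replicate at or above 50; inactive = mean and every replicate below 50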
SENP6 block: blocks the human protease SENP6 | Q9GZR1 | Recombinant SENP6 catalytic domain, aminoluciferin luminescence | inhibition, % at 10 µM | 330,000 compounds, 1.8% hits | AID 2599;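 active = inhibition above about 50% at the single tested dose, limit read from the data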;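 also: plate controls were DMSO wells with enzyme for no effect and DMSO wells lacking enzyme for full effect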
Target sequence (Q9GZR1 628-1112 limits assumed): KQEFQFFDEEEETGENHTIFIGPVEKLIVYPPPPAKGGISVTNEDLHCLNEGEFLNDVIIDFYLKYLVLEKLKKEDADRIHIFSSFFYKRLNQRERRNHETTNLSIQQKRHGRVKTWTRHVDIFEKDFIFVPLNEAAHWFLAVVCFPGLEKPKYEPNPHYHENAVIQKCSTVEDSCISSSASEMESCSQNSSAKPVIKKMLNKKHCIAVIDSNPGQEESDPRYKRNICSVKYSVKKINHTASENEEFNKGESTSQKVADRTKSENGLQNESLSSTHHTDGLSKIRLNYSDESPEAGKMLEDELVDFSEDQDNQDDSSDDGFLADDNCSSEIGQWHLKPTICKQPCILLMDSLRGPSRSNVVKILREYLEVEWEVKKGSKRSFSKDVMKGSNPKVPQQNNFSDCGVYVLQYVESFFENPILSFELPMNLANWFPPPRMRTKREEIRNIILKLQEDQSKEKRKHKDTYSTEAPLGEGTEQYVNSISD
SENP8 block-2: SENP8 (human) protease inhibition | inhibition, % at 20 µM | Q96LD8 | recombinant SENP8, Nedd8 substrate fluorescence | 360,000 compounds, 0.64% hits | AID 602440; in the data active = inhibition mostly above about 40%, no sharp cut-off; inactive = mostly below about 27%
SENP8 confirm: human SENP8 inhibition, confirmed; 6,200 compounds, 40% hits; inhibition, % at 12.5 µM; shares compounds with SENP7 block; Recombinant SENP8, Z-RLRGG-aminoluciferin luminescence, 60 min;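 active = mean inhibition across replicates above about 50%, limit read from the data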
SENP6 confirm: confirmation of human SENP6 protease inhibitors | shares compounds with SENP7 block | 6,200 compounds, 58% hits | recombinant SENP6, Z-RLRGG-aminoluciferin luminescence | inhibition, % at 12.5 µM
SENP7 conf: confirmation of human SENP7 protease inhibitors. shares compounds with SENP7 block. recombinant SENP7, Z-RLRGG-aminoluciferin luminescence, 40 min. inhibition, % at 12.5 µM. 6,200 compounds, 69% hits. AID 488917
Casp3 select: inhibits human caspase-3 in SENP selectivity test; AID 488918; purified caspase-3, Z-DEVD-aminoluciferin luminescence, 60 min; inhibition, % at 12.5 µM; 6,200 compounds, 60% hits; shares compounds with SENP7 block;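 active = mean inhibition above about 50%, limit read from the data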;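 also: plate controls were enzyme with DMSO for no effect and wells without caspase-3 for full effect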
SENP luc ctr: counter-screen for SENP inhibitors: luminescence interference | shares compounds with SENP7 block | Pre-incubated SENP8/Z-RLRGG-aminoluciferin, luciferase luminescence interference | inhibition, % at 12.5 µM | 6,200 compounds, 39% hits | AID 488919;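 active = mean inhibition above about 50% when retested at one dose, limit read from the data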;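 also: plate controls were DMSO wells with completed reaction for no effect and substrate without enzyme for full effect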
* = called active by the depositor; i = inactive; ? = inconclusive; · = not tested or not shown.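 The calls were made as follows, unless noted: active = mean inhibition above about 50% in the one-dose retest (limit read from the data); inactive = the rest.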

SMILES | SENP8 block-1 | SENP7 block | SENP1 FRET inh | Platelet DG rel | SENP6 block | SENP8 block-2 | SENP8 confirm | SENP6 confirm | SENP7 conf | Casp3 select | SENP luc ctr
Cc1ccc2[nH]c(O)c(N=Nc3ccccc3[N+](=O)[O-])c2c1 | · | · | 2 | · | · | 23 | · | · | · | · | ·
COc1ccc(OC)c(CCNC(=O)c2ccc3c(c2)N(Cc2ccc(F)cc2)CCS3)c1 | -10 | 6 | 0 | 1 | -8 | -365 | · | · | · | · | ·
COc1ccc(C(=O)NN/C(=N/S(=O)(=O)c2ccc(C)cc2)c2ccccc2)cc1 | 54* | 78* | 0 | 15 | 88* | -152 | 69* | 64* | 88* | 70* | 73*
COc1cc(NC(=O)C2CCC(CNS(=O)(=O)c3csc(C(N)=O)c3)CC2)cc(OC)c1 (centres undefined) | -6 | -10 | 1 | 3 | 17 | 19 | · | · | · | · | ·
Cc1ccc(S(=O)(=O)Nc2ccccc2N2CCOCC2)cc1 | 9 | -3 | 1 | -1 | -5 | -2 | · | · | · | · | ·
Cc1cc(C(=O)Nc2ccc3ccccc3c2)oc1C | 61* | 54* | -5 | 2 | 68* | -56 | 2 | 66* | 89* | 50* | 53*
O=C(CCNC(=O)c1ccc(Cl)cc1)NCC(c1ccco1)N1CCCC1 (centres undefined) | -1 | -2 | 0 | · | -18 | 11 | · | · | · | · | ·
CC(C)(C)c1ccc(/C=C/C(=O)Nc2cccnc2)cc1 | 76* | 83* | -1 | -4 | 85* | 18 | 10 | 80* | 95* | 59* | 55*
O=C(Nc1nc(-c2ccc([N+](=O)[O-])cc2)cs1)c1c(F)cccc1F | 2 | 5 | 4 | 2 | -11 | 7 | · | · | · | · | ·
NS(=O)(=O)c1ccc(NC(=O)COC(=O)COc2ccccc2)cc1 | -15 | -7 | 4 | 2 | -11 | 0 | · | · | · | · | ·
COc1ccc(C(=O)NC(=S)N2CCN(c3ccccc3OC)CC2)cc1OC | -2 | -1 | 3 | -4 | -5 | 11 | · | · | · | · | ·
CC(/C=N/NC(=O)c1ccc(Br)cc1)=C\c1ccccc1 | 4 | -5 | 2 | 14 | -51 | 13 | · | · | · | · | ·
Nc1ccc(-c2nc3cc(N)ccc3o2)cc1 | 17 | 41 | -10 | 0 | 52* | -469 | 43 | 34 | 77* | 67* | 52*
OC1=C(O)c2nc3cc(F)ccc3nc21 | -1 | -2 | -12 | -8 | 11 | 17 | · | · | · | · | ·
COc1ccccc1CNC(=O)CN1C(=O)NC2(CCCc3ccccc32)C1=O (centres undefined) | -10 | -1 | 0 | · | -12 | 0 | · | · | · | · | ·
COc1ccc(C(=O)NNC(=O)c2ccccn2)cc1 | 97* | 100* | 7 | 77* | 99* | 8 | 98* | 99* | 102* | 98* | 98*
O=C(COc1ccccc1)Nc1nccs1 | 61* | 6 | 0 | 14 | 75* | -4 | -3 | 61* | 90* | 90* | 74*
COc1ccc(N2CCN(C(=O)COC(=O)c3ccc(OC(F)F)cc3)CC2)cc1 | 4 | 8 | 0 | · | 6 | 14 | · | · | · | · | ·
CC(C)(C)c1ccc(C(=O)Nc2ccccc2Cl)cc1 | 70* | 76* | 2 | -1 | 80* | 11 | 1 | 76* | 94* | 60* | 61*
Cc1c(C)c2ccc(OCC(=O)Nc3ccccn3)cc2oc1=O | 48 | 95* | 4 | -1 | 64* | -341 | 18 | 8 | -2 | 11 | -8
N#C/C(=C(/O)c1cc2ccccc2o1)c1nc2ccccc2s1 | 95* | 70* | -55 | 1 | -7 | -18 | -2 | 32 | 28 | 18 | 61*
Cc1cc(-n2c(C)cc(C(=O)CSc3nncn3C(C)C)c2C)no1 | -4 | 1 | 1 | -2 | -12 | 9 | · | · | · | · | ·
Cc1cc(=O)[nH]c(N/N=C/c2cc(C)n(-c3ccccc3)c2C)n1 | 36 | 13 | -1 | 5 | 66* | -263 | 66* | 64* | 87* | 76* | 16
CCc1cccc(CC)c1NC(=O)CN1CCN(S(=O)(=O)c2ccccc2)CC1 | -2 | -11 | 3 | 16 | -6 | 9 | · | · | · | · | ·
O=C(Nc1ccc(F)cc1F)c1cc2ccccc2oc1=O | 7 | 63* | 3 | 0 | 28 | 17 | 7 | 6 | 46 | 54* | 23
SMILES | SENP8 block-1 | SENP7 block | SENP1 FRET inh | Platelet DG rel | SENP6 block | SENP8 block-2 | SENP8 confirm | SENP6 confirm | SENP7 conf | Casp3 select | SENP luc ctr
CCOC(=O)c1c(C)oc2c1C(=O)c1ccccc1C2=O | 17 | 10 | 0 | 1 | 49 | 39 | · | · | · | · | ·
COC(=O)CSc1nnc(C2COc3ccccc3O2)n1-c1ccccc1 (centres undefined) | -1 | 76* | 1 | 12 | -4 | 10 | -8 | -1 | -5 | -3 | -5
C[C@H](CO)N1C[C@H](C)[C@@H](CN(C)C(=O)CN2CCOCC2)Oc2ncc(-c3cncnc3)cc2C1=O | · | · | 1 | · | · | 15 | · | · | · | · | ·
Cc1ccc(S(=O)(=O)/N=C(/NNC(=O)c2cccc(Cl)c2)c2ccccc2)cc1 | 49 | 68* | 3 | -11 | 78* | 10 | 14 | 25 | 63* | 43 | 45
Cc1cccc(NC(=O)C2CCN(C(=O)NCc3ccccc3)CC2)c1C | -8 | 3 | 3 | 9 | 5 | 8 | · | · | · | · | ·
COc1ccc(-c2nc3ccccn3c2Cl)cc1 | 96* | 100* | -2 | 26 | 97* | -263 | 5 | 99* | 103* | 98* | 97*
COc1ccc(CCn2nc(C)c([N+](=O)[O-])c2C)cc1 | 30 | 59* | 2 | -10 | 71* | 1 | 57* | 53* | 82* | 79* | 62*
Cc1cc(/C(N)=N/OC(=O)c2ccc(Cl)cc2)no1 | 80* | 94* | 8 | 11 | 85* | 31 | 24 | 86* | 97* | 92* | 21
COc1ccc(C2=NN(S(C)(=O)=O)C(c3cccs3)C2)cc1 (centres undefined) | 30 | 46 | 0 | 5 | -10 | 11 | · | · | · | · | ·
O=C(COC(=O)C1=COCCO1)Nc1ccc(Br)cc1Br | -16 | -16 | 1 | · | -19 | 14 | · | · | · | · | ·
Cc1ccc(NC(=O)COc2ncnc3cc([N+](=O)[O-])ccc23)cc1S(=O)(=O)N1CCOCC1 | -6 | -2 | -17 | -8 | -24 | 4 | · | · | · | · | ·
Cc1cc(=O)[nH]c(SCC(=O)Nc2cccc(S(=O)(=O)N3CCOCC3)c2)n1 | -12 | -12 | -1 | · | -14 | -2 | · | · | · | · | ·
